From ChEMBL document CHEMBL3739352, “Anticonvulsant activity, crystal structures, and preliminary safety evaluation of N-trans-cinnamoyl derivatives of selected (un)modified aminoalkanols” (Eur J Med Chem, 2016)
Active and inactive are the calls of the source. No cut-off for these calls is given here.

How the values were obtained:
Salmonella typhimurium [1] = assay: Mutagenicity in Salmonella typhimurium TA1535 assessed as number of revertants at 100 ug/plate by Ames test (reference value: 10 +/- 3); format: toxicity, organism-based; conditions: salmonella enterica subsp. enterica serovar typhimurium
Salmonella typhimurium [2] = assay: Mutagenicity in Salmonella typhimurium TA1535 assessed as number of revertants at 4 ug/plate by Ames test (reference value: 10 +/- 3); format: toxicity, organism-based; conditions: salmonella enterica subsp. enterica serovar typhimurium
Rattus norvegicus [3] = assay: Neurotoxicity in Sprague-Dawley rat at 30 mg/kg, po after 0.5 hrs; format: toxicity, organism-based; conditions: in vivo
How it was run: (§1)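 Sprague-Dawley rats were given 30 mg/kg orally in 0.5% methylcellulose. Neurotoxicity was checked at 0.25, 0.5, 1.0, 2.0 and 4 h after dosing. Results are given as number of rats showing neurotoxicity/number tested.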

Mus musculus [4] = assay: Neurotoxicity in albino Carworth Farms No.1 mouse at 30 mg/kg, ip after 4 hrs by rotarod test; format: toxicity, organism-based; conditions: in vivo
How it was run: (§2)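 Mice (albino Carworth Farms No.1) were dosed i.p. at 30, 100 or 300 mg/kg in 0.5% methylcellulose. They were tested 0.5 and 4 h later on a 1-inch knurled rod rotating at 6 rpm. Neurotoxicity was scored if a mouse could not stay on the rod for at least 1 min in each of three trials. Results are given as animals toxic/animals tested, with deaths noted.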

Rattus norvegicus [5] = assay: Neurotoxicity in Sprague-Dawley rat at 30 mg/kg, po after 4 hrs; format: toxicity, organism-based; conditions: in vivo; how it was run: as §1
Salmonella typhimurium [6] = assay: Mutagenicity in Salmonella typhimurium TA100 assessed as mutagenic index at 4 ug/plate by Ames test; format: toxicity, organism-based; conditions: salmonella enterica subsp. enterica serovar typhimurium
How it was run: (§3)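 Ames preincubation test. Strain culture was grown 12 h at 37 °C in nutrient broth, then mixed with compound in DMSO (final 4, 20, 100, 500, 1000 per plate) and buffer in top agar with trace histidine. This was plated on glucose minimal agar for 48 h at 37 °C. Mutagenic index = revertants with compound / DMSO control revertants, from three independent repeats.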

Mus musculus [7] = assay: Anticonvulsant activity in albino Carworth Farms No.1 mouse assessed as protection against subcutaneous dosed pentetrazol-induced seizures at 30 mg/kg, ip after 0.5 hrs; format: functional, organism-based
How it was run: (§4)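 Mouse i.p. screen in Carworth Farms No.1 albino mice at 30, 100 or 300 mg/kg in 0.5% methylcellulose. Testing was at 0.5 and 4 h after injection, by maximal electroshock or by subcutaneous pentetrazol challenge. Scoring was number protected / number used.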

Salmonella typhimurium [8] = assay: Mutagenicity in Salmonella typhimurium TA1535 assessed as number of revertants at 500 ug/plate by Ames test (reference value: 10 +/- 3); format: toxicity, organism-based; conditions: salmonella enterica subsp. enterica serovar typhimurium
Mus musculus [9] = assay: Neurotoxicity in albino Carworth Farms No.1 mouse at 30 mg/kg, ip after 0.5 hrs by rotarod test; format: toxicity, organism-based; conditions: in vivo; how it was run: as §2
Salmonella typhimurium [10] = assay: Mutagenicity in Salmonella typhimurium TA1535 assessed as mutagenic index at 1000 ug/plate by Ames test; format: toxicity, organism-based; conditions: salmonella enterica subsp. enterica serovar typhimurium
Mus musculus [11] = assay: Anticonvulsant activity in albino Carworth Farms No.1 mouse assessed as protection against maximal electroshock-induced seizures at 30 mg/kg, ip after 0.5 hrs; format: functional, organism-based; how it was run: as §4
Rattus norvegicus [12] = assay: Anticonvulsant activity in Sprague-Dawley rat assessed as protection against maximal electroshock-induced seizures at 30 mg/kg, po after 2 hrs; format: functional, organism-based
How it was run: (§5)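 Sprague-Dawley rats were given 30 mg/kg p.o. in 0.5% methylcellulose. Maximal electroshock was applied at 0.25, 0.5, 1.0, 2.0 and 4 h after dosing. Results are reported as number of rats protected / number tested.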

[13] = Lipophilicity of the compound using 85% methanol in water at 1 mg/ml by RT-TLC analysis; format: physicochemical; conditions: buffer
How it was run: (§6)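 Reversed-phase TLC with a methanol–water mobile phase at the stated methanol content (v/v). Compounds were spotted from 1 mg/mL methanol solutions after 1 h chamber saturation and located under UV light. Rf was measured and RM = log(1/Rf − 1) calculated.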

Mus musculus [14] = assay: Neurotoxicity in albino Carworth Farms No.1 mouse at 100 mg/kg, ip after 0.5 hrs by rotarod test; format: toxicity, organism-based; conditions: in vivo; how it was run: as §2
Rattus norvegicus [15] = assay: Anticonvulsant activity in Sprague-Dawley rat assessed as protection against maximal electroshock-induced seizures at 30 mg/kg, po after 0.5 hrs; format: functional, organism-based; how it was run: as §5
Mus musculus [16] = assay: Anticonvulsant activity in albino Carworth Farms No.1 mouse assessed as protection against maximal electroshock-induced seizures at 100 mg/kg, ip after 0.5 hrs; format: functional, organism-based; how it was run: as §4
Salmonella typhimurium [17] = assay: Mutagenicity in Salmonella typhimurium TA1535 assessed as assessed as mutagenic index at 500 ug/plate by Ames test; format: toxicity, organism-based; conditions: salmonella enterica subsp. enterica serovar typhimurium
Salmonella typhimurium [18] = assay: Mutagenicity in Salmonella typhimurium TA100 assessed as number of revertants at 20 ug/plate by Ames test (reference value: 77 +/-4); format: toxicity, organism-based; conditions: salmonella enterica subsp. enterica serovar typhimurium
How it was run: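 Salmonella TA100 preincubation Ames assay: overnight-type 12 h broth culture at 37 °C, compound in DMSO at final 4–1000 per plate, top agar with trace histidine, glucose minimal agar, 48 h at 37 °C. Revertant colonies per plate were counted, with a DMSO negative control and a sodium azide positive control. Three independent repetitions were run.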

[19] = Lipophilicity of the compound using 95% methanol in water at 1 mg/ml by RT-TLC analysis; format: physicochemical; conditions: buffer; how it was run: as §6
Salmonella typhimurium [20] = assay: Mutagenicity in Salmonella typhimurium TA1535 assessed as assessed as mutagenic index at 20 ug/plate by Ames test; format: toxicity, organism-based; conditions: salmonella enterica subsp. enterica serovar typhimurium; how it was run: as §3
Salmonella typhimurium [21] = assay: Mutagenicity in Salmonella typhimurium TA98 assessed as mutagenic index at 500 ug/plate by Ames test; format: toxicity, organism-based; conditions: salmonella enterica subsp. enterica serovar typhimurium
Salmonella typhimurium [22] = assay: Mutagenicity in Salmonella typhimurium TA100 assessed as mutagenic index at 20 ug/plate by Ames test; format: toxicity, organism-based; conditions: salmonella enterica subsp. enterica serovar typhimurium; how it was run: as §3
Mus musculus [23] = assay: Anticonvulsant activity in albino Carworth Farms No.1 mouse assessed as protection against subcutaneous dosed pentetrazol-induced seizures at 300 mg/kg, ip after 4 hrs; format: functional, organism-based; how it was run: as §4
Mus musculus [24] = assay: Anticonvulsant activity in albino Carworth Farms No.1 mouse assessed as protection against maximal electroshock-induced seizures at 300 mg/kg, ip after 0.5 hrs; format: functional, organism-based; how it was run: as §4
[25] = Hepatotoxicity against human HepG2 cells assessed as cell viability at 10 uM after 24 hrs by MTT assay relative to control; format: toxicity, cell-based; conditions: read-out: Activity
How it was run: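 HepG2 cells (EMEM, 10% FBS, 37 °C, 5% CO₂) were seeded at 1 × 10⁴ per well and cultured overnight. They were then exposed to increasing compound concentrations for 24 h. MTT reagent was added for 3 h and formazan crystals dissolved before reading. Data are mean ± SD of at least three independent experiments, relative to untreated control.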

Mus musculus [26] = assay: Anticonvulsant activity in albino Carworth Farms No.1 mouse assessed as protection against 6-Hz electroshock-induced seizures at 100 mg/kg, ip after 1 hr; format: functional, organism-based
How it was run: (§7)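 Carworth Farms No.1 albino mice were dosed i.p. at 100 mg/kg (0.5% methylcellulose solution or suspension). 6-Hz seizures were induced at 32 mA at 0.25, 0.5, 1.0, 2.0 and 4 h after injection. Results are given as animals protected / animals tested.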

in vitro [27] = conditions: human, HepG2 cells
in vitro [28] = conditions: human, HepG2 cells; remark: listed apart in the source
Mus musculus [29] = assay: Anticonvulsant activity in albino Carworth Farms No.1 mouse assessed as protection against 6-Hz electroshock-induced seizures at 100 mg/kg, ip after 2 hrs; format: functional, organism-based; how it was run: as §7
in vitro [30] = conditions: human, HepG2 cells; remark: listed apart in the source
Mus musculus [31] = assay: Anticonvulsant activity in albino Carworth Farms No.1 mouse assessed as protection against 6-Hz electroshock-induced seizures at 100 mg/kg, ip after 0.25 hrs; format: functional, organism-based; how it was run: as §7

| SMILES | Rm [13] | Rm [19] | Activity (Salmonella typhimurium [1]) | Activity (Salmonella typhimurium [2]) | Activity (Mus musculus [4]) | Activity_index (Salmonella typhimurium [6]) | Activity (Mus musculus [7]) | Activity (Salmonella typhimurium [8]) | Activity (Mus musculus [9]) | Activity_index (Salmonella typhimurium [10]) | Activity (Mus musculus [11]) | Activity (Mus musculus [14]) | Activity (Mus musculus [16]) | Activity_index (Salmonella typhimurium [17]) | Activity (Salmonella typhimurium [18]) | Activity_index (Salmonella typhimurium [20]) | Activity_index (Salmonella typhimurium [21]) | Activity_index (Salmonella typhimurium [22]) | Activity (Mus musculus [23]) | Activity (Mus musculus [24]) | further results |
| --- | --- | --- | --- | --- | --- | --- | --- | --- | --- | --- | --- | --- | --- | --- | --- | --- | --- | --- | --- | --- | --- |
| CC(O)CNC(=O)/C=C/c1ccccc1 (racemic) | -0.33 | -0.69 | 12 | 12 | Non-toxic | 0.9 | inactive | 14 | Non-toxic | 1.4 | inactive | Non-toxic | inactive | 1.4 | 70 | 1.3 | 0.9 | 0.9 | inactive | Active | Activity (Rattus norvegicus [3]): Non-toxic; Activity (Rattus norvegicus [5]): Non-toxic; Activity (Rattus norvegicus [12]): inactive; viability at 24 h, 10 µM [25]: 97.3%; Activity (Mus musculus [26]): Active; Activity (Rattus norvegicus [15]): inactive; viability at 24 h, 25 µM (in vitro [27]): 99%; viability at 24 h, 10 µM (in vitro [28]): 99%; Activity (Mus musculus [29]): inactive; viability at 24 h, 100 µM (in vitro [30]): 85%; Activity (Mus musculus [31]): Active |
| CCC(O)CNC(=O)/C=C/c1ccccc1 (racemic) | -0.25 | -0.66 | 5 | 9 | Non-toxic | 0.8 | inactive | 7 | Non-toxic | 0.6 | inactive | Non-toxic | inactive | 0.7 | 64 | 1.4 | 0.7 | 0.8 | inactive | Active | Activity (Rattus norvegicus [3]): Non-toxic; Activity (Rattus norvegicus [5]): Non-toxic; Activity (Rattus norvegicus [12]): inactive; viability at 24 h, 10 µM [25]: 94.5%; Activity (Mus musculus [26]): inactive; viability at 24 h, 25 µM (in vitro [27]): 97%; viability at 24 h, 10 µM (in vitro [28]): 98%; Activity (Mus musculus [29]): inactive; viability at 24 h, 100 µM (in vitro [30]): 89%; Activity (Mus musculus [31]): Active |
| O=C(/C=C/c1ccccc1)N[C@H]1CCCC[C@@H]1O (racemic) | -0.18 | -0.52 | 6 | 5 | Non-toxic | 0.9 | inactive | 7 | Non-toxic | 0.6 | inactive | Toxic | Active | 0.7 | 79 | 1.4 | 0.8 | 1 | inactive | inactive | – |

Further lines, with some results ahead:

| Rm [13] | Rm [19] | SMILES | Activity (Salmonella typhimurium [1]) | Activity (Salmonella typhimurium [2]) | Activity (Mus musculus [4]) | Activity_index (Salmonella typhimurium [6]) | Activity (Mus musculus [7]) | Activity (Salmonella typhimurium [8]) | Activity (Mus musculus [9]) | Activity_index (Salmonella typhimurium [10]) | Activity (Mus musculus [11]) | Activity (Mus musculus [14]) | Activity (Mus musculus [16]) | Activity_index (Salmonella typhimurium [17]) | Activity (Salmonella typhimurium [18]) | Activity_index (Salmonella typhimurium [20]) | Activity_index (Salmonella typhimurium [21]) | Activity_index (Salmonella typhimurium [22]) | Activity (Mus musculus [23]) | Activity (Mus musculus [24]) | further results |
| --- | --- | --- | --- | --- | --- | --- | --- | --- | --- | --- | --- | --- | --- | --- | --- | --- | --- | --- | --- | --- | --- |
| -0.23 | -0.6 | O=C(/C=C/c1ccccc1)N1CCC(O)CC1 | 9 | 5 | Non-toxic | 0.9 | inactive | 8 | Non-toxic | 0.5 | inactive | Non-toxic | Active | 0.8 | 68 | 0.6 | 1 | 0.9 | – | – | Activity (Rattus norvegicus [3]): Non-toxic; Activity (Rattus norvegicus [5]): Non-toxic; Activity (Rattus norvegicus [12]): inactive; Activity (Rattus norvegicus [15]): inactive |
| -0.29 | -0.66 | CCC(CO)NC(=O)/C=C/c1ccccc1 (racemic) | 14 | 11 | Non-toxic | 0.9 | inactive | 13 | Non-toxic | 1.3 | inactive | Non-toxic | inactive | 1.3 | 62 | 0.5 | 0.9 | 0.8 | inactive | Active | – |
| -0.39 | -0.69 | CC(CO)NC(=O)/C=C/c1ccccc1 (racemic) | 5 | 15 | Non-toxic | 0.9 | inactive | 8 | Non-toxic | 0.6 | inactive | Non-toxic | Active | 0.8 | 62 | 0.6 | 1 | 0.8 | inactive | Active | Activity (Rattus norvegicus [3]): Non-toxic; Activity (Rattus norvegicus [5]): Non-toxic; Activity (Rattus norvegicus [12]): inactive; viability at 24 h, 10 µM [25]: 97.1%; Activity (Mus musculus [26]): inactive; Activity (Rattus norvegicus [15]): inactive; viability at 24 h, 25 µM (in vitro [27]): 98%; viability at 24 h, 10 µM (in vitro [28]): 98%; Activity (Mus musculus [29]): inactive; viability at 24 h, 100 µM (in vitro [30]): 89% |
